Results published in ChEMBL document CHEMBL1134773, “Design and synthesis of potent and selective alpha(4)beta(7) integrin antagonists” (J Med Chem, 2001).

How the values were obtained:
Integrin alpha-4/beta-7 = target: T1, Integrin alpha-4/beta-7 (Homo sapiens, UniProt P13612+P26010); test: Inhibition of alpha-4-beta-7/MAdCAM interactions; assay type: protein-complex assay
T1 sequence (P13612 whole entry): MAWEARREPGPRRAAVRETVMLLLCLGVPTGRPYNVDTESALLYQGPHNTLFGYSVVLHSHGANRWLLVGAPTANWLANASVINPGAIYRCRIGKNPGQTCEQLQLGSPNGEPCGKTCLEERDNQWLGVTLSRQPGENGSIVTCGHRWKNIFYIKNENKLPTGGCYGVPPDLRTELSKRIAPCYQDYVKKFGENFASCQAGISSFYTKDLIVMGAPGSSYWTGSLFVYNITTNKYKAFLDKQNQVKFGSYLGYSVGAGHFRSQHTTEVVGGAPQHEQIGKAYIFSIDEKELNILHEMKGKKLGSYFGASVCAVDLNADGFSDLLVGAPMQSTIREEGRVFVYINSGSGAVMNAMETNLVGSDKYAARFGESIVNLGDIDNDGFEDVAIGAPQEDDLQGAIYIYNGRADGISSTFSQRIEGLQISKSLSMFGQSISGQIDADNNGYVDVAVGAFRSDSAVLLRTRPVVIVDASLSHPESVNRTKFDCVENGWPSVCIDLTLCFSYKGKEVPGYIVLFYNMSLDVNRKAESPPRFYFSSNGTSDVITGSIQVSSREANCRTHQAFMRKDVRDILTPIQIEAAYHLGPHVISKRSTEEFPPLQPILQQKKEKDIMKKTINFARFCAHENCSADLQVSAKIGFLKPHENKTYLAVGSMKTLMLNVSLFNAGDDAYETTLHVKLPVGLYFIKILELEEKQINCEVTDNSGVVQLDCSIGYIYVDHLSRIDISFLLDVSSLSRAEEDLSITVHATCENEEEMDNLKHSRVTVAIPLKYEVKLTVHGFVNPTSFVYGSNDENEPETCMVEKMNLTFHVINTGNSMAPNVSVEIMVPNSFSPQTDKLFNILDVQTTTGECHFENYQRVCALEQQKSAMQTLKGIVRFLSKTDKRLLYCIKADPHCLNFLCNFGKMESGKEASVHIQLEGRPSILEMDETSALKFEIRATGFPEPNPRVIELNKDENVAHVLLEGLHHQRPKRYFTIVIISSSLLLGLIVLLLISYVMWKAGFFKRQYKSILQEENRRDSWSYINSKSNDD
T1 sequence (P26010 whole entry): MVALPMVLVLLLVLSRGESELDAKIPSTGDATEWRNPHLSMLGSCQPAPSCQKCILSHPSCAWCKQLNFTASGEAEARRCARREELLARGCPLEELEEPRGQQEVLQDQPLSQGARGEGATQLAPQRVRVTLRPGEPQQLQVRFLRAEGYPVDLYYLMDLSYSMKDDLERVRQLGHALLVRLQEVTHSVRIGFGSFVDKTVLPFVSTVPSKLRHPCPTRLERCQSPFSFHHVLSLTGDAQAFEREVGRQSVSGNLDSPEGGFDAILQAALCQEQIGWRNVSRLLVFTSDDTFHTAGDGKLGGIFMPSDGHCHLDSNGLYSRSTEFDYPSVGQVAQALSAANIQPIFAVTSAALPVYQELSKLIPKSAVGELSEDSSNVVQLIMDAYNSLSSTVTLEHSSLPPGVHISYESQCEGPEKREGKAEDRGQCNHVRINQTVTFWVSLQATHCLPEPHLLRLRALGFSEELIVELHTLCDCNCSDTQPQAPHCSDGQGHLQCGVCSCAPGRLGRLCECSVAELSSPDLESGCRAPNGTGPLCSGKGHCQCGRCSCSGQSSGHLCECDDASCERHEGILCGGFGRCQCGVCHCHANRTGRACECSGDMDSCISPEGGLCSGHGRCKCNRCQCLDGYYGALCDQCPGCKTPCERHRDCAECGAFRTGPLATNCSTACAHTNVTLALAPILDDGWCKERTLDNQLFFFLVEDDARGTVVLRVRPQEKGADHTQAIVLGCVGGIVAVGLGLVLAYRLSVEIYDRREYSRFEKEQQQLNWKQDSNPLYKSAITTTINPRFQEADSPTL
Procedure, shortened: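 Plates carried anti-human IgG capture antibody, then 100 ng MAdCAM-Ig (30 min, room temperature), then were blocked 1 h at 37 °C. H33342-labelled 38-β7 cells (8×10^5/mL, Ca2+/Mg2+ 1.0 mM) were preincubated 10 min at 37 °C with peptide. They adhered 30 min at 37 °C, and unbound cells were spun off inversely at 50g. Values are mean ± SD of ≥3 experiments.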

[1] = target: T2, Integrin alpha-4/beta-7 (Homo sapiens) (UniProt P13612+P26010); test: Ability to inhibit adhesion of alpha4-beta7 integrin expressing 38-beta7 lymphoma cells to chinese hamster ovary (CHO) cells stably transfected with MAdCAM-1; assay type: cell-based
Procedure, shortened: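 38-β7 lymphoma cells (α4β7+) labelled 30 min at 37 °C with 12 μg/mL H33342, then 8×10^5/mL in buffer with 1.0 mM Ca2+/Mg2+. Preincubated 10 min at 37 °C with peptide at 1 mg/mL final. Allowed to adhere 30 min at 37 °C to confluent MAdCAM-1-transfected CHO monolayers (seeded 24 h before). Nonadherent cells removed by inverse centrifugation. Result given as % of medium control, mean of two experiments.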

[2] = target: Integrin alpha-4/beta-1 (Homo sapiens) (UniProt P05556+P13612); test: Inhibition of alpha4-beta1 lymphoma cell binding to CHO-VCAM-1 cells.; assay type: cell-based
PBL = test: Effect on human PBL cell binding to Laminin.; assay type: cell-based
Procedure, shortened: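 Human PBL labelled with H33342 (12 μg/mL, 30 min, 37 °C), resuspended at 8×10^5/mL with 1.0 mM Ca2+ and Mg2+. Peptides at 1 mg/mL final were preincubated with the cells for 10 min at 37 °C. Cells then adhered 30 min at 37 °C to plates coated 16 h at 4 °C with 2 μg/well laminin (pH 9.4 carbonate). Read-out is % of medium control, mean ± SD of ≥3 experiments.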

[3] = target: T2, Integrin alpha-4/beta-7 (Homo sapiens); test: Inhibition of alpha4-beta7 lymphoma cell binding to CHO-VCAM-1 cells.; assay type: cell-based

Structure (SMILES) | IC50 (Integrin alpha-4/beta-7) | Adhesion [1] | Adhesion [2] | Adhesion (PBL) | Adhesion [3]
CC(C)C[C@H](NC(=O)c1cc2ccccc2cn1)C(=O)N[C@@H](CC(=O)O)C(=O)N[C@H](C(N)=O)[C@@H](C)O | 465 µM | – | – | – | –
CC(C)C[C@@H]1NC(=O)[C@@H](Cc2ccccc2)NC(=O)[C@H]2CCCN2C(=O)[C@@H](CC(=O)O)NC(=O)[C@H]([C@@H](C)O)NC(=O)[C@@H](CC(=O)O)NC1=O | – | 3% | 72% | 95% | 38%
CC(C)C[C@@H]1NC(=O)[C@@H](Cc2c[nH]cn2)NC(=O)[C@H]2CCCN2C(=O)[C@@H](CC(=O)O)NC(=O)[C@H]([C@@H](C)O)NC(=O)[C@@H](CC(=O)O)NC1=O | – | 9% | 74% | 114% | 27%
CC(C)C[C@@H]1NC(=O)[C@H](Cc2c[nH]cn2)NC(=O)[C@H]2CCCN2C(=O)[C@H](CC(=O)O)NC(=O)[C@H]([C@@H](C)O)NC(=O)[C@H](CC(=O)O)NC1=O | 301 µM | – | – | – | –
CC(C)C[C@@H]1NC(=O)[C@H](Cc2ccccc2)NC(=O)[C@H]2CCCN2C(=O)[C@H](CC(=O)O)NC(=O)[C@H]([C@@H](C)O)NC(=O)[C@H](CC(=O)O)NC1=O | 163 µM | – | – | – | –
CSCC[C@H]1NC(=O)[C@H]2CCCN2C(=O)[C@@H](CC(=O)O)NC(=O)[C@H]([C@@H](C)O)NC(=O)[C@@H](CC(=O)O)NC(=O)[C@H](CC(C)C)NC1=O | – | 15% | 108% | 102% | 36%
CC(C)C[C@@H]1NC(=O)[C@H](Cc2ccc(O)cc2)NC(=O)[C@H]2CCCN2C(=O)[C@H](CC(=O)O)NC(=O)[C@H]([C@@H](C)O)NC(=O)[C@H](CC(=O)O)NC1=O | 308 µM | – | – | – | –
CSCC[C@@H]1NC(=O)[C@H]2CCCN2C(=O)[C@H](CC(=O)O)NC(=O)[C@H]([C@@H](C)O)NC(=O)[C@H](CC(=O)O)NC(=O)[C@H](CC(C)C)NC1=O | 317 µM | – | – | – | –
CC(C)C[C@@H]1NC(=O)[C@@H](Cc2ccccc2)NC(=O)[C@H]2CCCN2C(=O)[C@@H](C)NC(=O)[C@H]([C@@H](C)O)NC(=O)[C@@H](CC(=O)O)NC1=O | – | 7% | 109% | – | 36%
CC(C)C[C@@H]1NC(=O)[C@H](Cc2ccccc2)NC(=O)[C@H]2CCCN2C(=O)[C@H](C)NC(=O)[C@H]([C@@H](C)O)NC(=O)[C@H](CC(=O)O)NC1=O | 292 µM | – | – | – | –
CC(C)C[C@@H]1NC(=O)[C@@H](Cc2ccc(O)cc2)NC(=O)[C@H]2CCCN2C(=O)[C@@H](CC(=O)O)NC(=O)[C@H]([C@@H](C)O)NC(=O)[C@@H](CC(=O)O)NC1=O | – | 3% | 78% | 111% | 37%
